Most compounds without a hit are left out; they make up all but 2.6% or so of the library.
rCAG RNA binder = r(CAG) repeat RNA binding; TO-PRO-1 dye displacement fluorescence; inhibition, % at 3 µM; actives 1.3% (n = 370,000);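 active means inhibition above the plate cutoff, the mean of all test compounds on that plate plus 3 SD, cut at about 35% in these data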;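 further: 0% = DMSO alone and 100% = 100 µM mitoxantrone as full dye displacement; higher means more dye released from RNA so lower well fluorescence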
NR2E3 ag-1 = NR2E3 (human) agonism; Q9Y5X4; GST-NR2E3/biotin-RetCOR TR-FRET, 1536-well; inhibition of corepressor binding, % at 4.78 µM; actives 0.12% (n = 320,000);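 active means percent inhibition above the cutoff of mean plus 3 SD of all tested compounds, set per screening campaign, cut at about 20% in these data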;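 further: 0% = DMSO wells and 100% = biotin wells as full block of FRET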
Target sequence (Q9Y5X4 whole entry, looked up): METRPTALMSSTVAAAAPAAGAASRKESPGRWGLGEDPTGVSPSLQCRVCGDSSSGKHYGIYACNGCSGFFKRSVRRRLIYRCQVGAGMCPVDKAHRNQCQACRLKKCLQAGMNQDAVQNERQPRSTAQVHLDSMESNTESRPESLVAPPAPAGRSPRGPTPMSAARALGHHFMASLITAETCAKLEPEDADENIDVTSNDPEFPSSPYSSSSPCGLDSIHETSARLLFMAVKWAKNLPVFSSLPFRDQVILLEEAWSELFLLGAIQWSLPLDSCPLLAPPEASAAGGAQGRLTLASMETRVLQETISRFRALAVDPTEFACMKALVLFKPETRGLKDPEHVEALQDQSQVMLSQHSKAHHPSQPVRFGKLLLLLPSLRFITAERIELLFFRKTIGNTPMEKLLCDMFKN
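System: GST-tagged NR2E3 plus biotinylated RetCOR corepressor; Amount: 1.35 nM GST-tagged NR2E3 final; Dosing: single nominal compound dose of 4.8 µM; Schedule: 5 h incubation at 4 °C; Technique: TR-FRET with europium anti-GST and streptavidin-D2, 340 nm excitation; Controls: biotin wells as high control, 0.6% DMSO wells as low control.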
NR2E3 ag-2 = agonists of human NR2E3 nuclear receptor; AID 602229; actives 0.35% (n = 360,000); CHO-S Gal4-NCOR/VP16-NR2E3 two-hybrid, luciferase; inhibition of corepressor binding, % at 3.98 µM;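 active means inhibition above the mean of all tested compounds plus 3 SD, cut at about 70% in these data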;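 further: 0% = DMSO with NR2E3 transfected cells and 100% = cells lacking NR2E3 construct; higher means lower luciferase signal from less NR2E3 corepressor binding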
PG9 binder = small molecules binding HIV-1 gp120 antibody PG9; TR-FRET gp120-PG9 antibody binding; inhibition, % at 6.7 µM; actives 0.43% (n = 360,000); in the data active means inhibition above about 8.5%
NR1D1 modulator = modulates human Rev-erb alpha binding to DNA. P20393. Rev-erbα–FITC-DNA binding, fluorescence polarization, 90 min. activity, % at 10 µM. actives 0.79% (n = 370,000);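 active means activity above about 14%, limit read from the data; passing the limit was not always enough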;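 further: 0% = DMSO wells with 35 nM protein and 100% = DMSO wells with 750 nM protein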
rCAG binder conf = r(CAG) RNA repeat binding, confirmation; shares compounds with rCAG RNA binder; TO-PRO-1 dye displacement fluorescence; inhibition, % at 3 µM; actives 70% (n = 4,300); AID 652065;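 active means inhibition above a per-plate cutoff, the mean inhibition of sample wells plus 3 SD, cut at about 35% in these data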;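 further: loss of TO-PRO-1 fluorescence as compound displaces dye from 1x1 AA loop RNA; 0% = DMSO only wells and 100% = 100 µM mitoxantrone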
DNA CAG counter = DNA CAG dye complex inhibition counter-screen; shares compounds with rCAG RNA binder; d(CAG) DNA oligo TO-PRO-1 dye displacement, fluorescence; inhibition, % at 3 µM; actives 94% (n = 4,300); AID 652068;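 active means inhibition above its plate's cutoff, the mean test-well inhibition plus 3 SD, cut at about 4.8% in these data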;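 further: 0% = DNA dye mix with DMSO and 100% = 100 µM mitoxantrone; hits displace the dye from DNA and so lower well fluorescence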
DNA CAG DR = DNA CAG dye complex inhibition, dose response counter-screen | DNA CAG/GTC duplex TO-PRO-1 dye displacement fluorescence | actives 20% (n = 250) | IC50, µM | shares compounds with rCAG RNA binder; in the data active means IC50 below about 10 µM
Numbers without * were called inactive; i = inactive; . = not tested or not shown.

SMILES	rCAG RNA binder	NR2E3 ag-1	NR2E3 ag-2	PG9 binder	NR1D1 modulator	rCAG binder conf	DNA CAG counter	others
CC(C)CN(C(=O)c1ccc(N2CCCC2=O)cc1)c1c(N)n(Cc2ccccc2)c(=O)[nH]c1=O	3	3	-1	0	-4	.	.
Cc1onc(-c2ccccc2Cl)c1C(=O)Nc1nnc(-c2cccc([N+](=O)[O-])c2)s1	42*	2	29	-1	1	34	7.4*
COc1cc(/C=C2/SC(=S)N(CC(=O)O)C2=O)ccc1OC(=O)c1cccs1	60*	1	-10	-4	5	72*	34*	DNA CAG DR=i
O=C(O)c1ccc(/C=N/NC(=O)c2cc(-c3ccc4c5c(cccc35)CC4)n[nH]2)cc1	81*	2	-66	-1	-3	80*	49*
C/C=C(/C)C(=O)O[C@@H]1[C@H](OC(C)=O)[C@@]2(CO)C(CC1(C)C)C1=CCC3[C@@]4(C)CC[C@H](O[C@@H]5O[C@H](C(=O)O)[C@@H](O[C@@H]6O[C@H](CO)[C@@H](O)[C@H](O)[C@H]6O)[C@H](O)[C@H]5O[C@@H]5O[C@H](CO)[C@@H](O)[C@H](O)[C@H]5O)[C@](C)(CO)C4CC[C@@]3(C)[C@]1(C)C[C@H]2O (stereo not given in full)	.	.	.	.	1	.	.
CCOC(=O)Cn1nnc2c(sc3nc4c(c(-c5ccc(Cl)cc5)c32)CCC4)c1=O	4	2	-9	-1	-3	.	.
CC(=O)N1CCN(c2ccc(OCC3CO[C@](Cn4ccnc4)(c4ccc(Cl)cc4Cl)O3)cc2)CC1 (stereo not given in full)	.	.	.	.	7	.	.
C=CCOc1ccc(Br)cc1/C=C1/SC(=Nc2ccc(C(=O)O)cc2)NC1=O	13	.	-13	-1	-7	.	.
CSc1nnc(N2C(=O)C(O)=C(C(=O)c3ccco3)C2c2ccccc2)s1 (stereo not given)	7	2	-32	0	12	.	.
O=C1C2Sc3[nH]c(=O)sc3C(c3ccccc3)C2C(=O)N1c1ccc(Cl)cc1 (stereo not given)	36*	1	2	1	-4	25	8.7*
COCCN=c1scc(-c2ccco2)n1/N=C/c1ccc(O)c(O)c1O	48*	6	-21	-2	-25	60*	30*
CCc1ccc(NC(=O)C2CCN(S(=O)(=O)c3ccc4c(c3)NC(=O)C(C)S4)CC2)cc1 (stereo not given)	7	0	12	-1	3	.	.
N#CC(C#N)=C1C=C2C=C(N3CCCCC3)CCC2CC1 (stereo not given)	.	-6	.	.	.	.	.
Cn1c(=O)oc2cc(S(=O)(=O)N3CCN(CCO)CC3)ccc21	0	.	.	.	-5	.	.
Cc1ccc(O)c(NC(=O)c2cccc(S(=O)(=O)N3CCCCC3)c2)c1	5	-1	-10	-2	0	.	.
CC(=O)NS(=O)(=O)c1ccc(NC(=O)c2cccc(S(=O)(=O)N3CCc4ccccc43)c2)cc1	42*	2	11	-1	1	40*	13*
CC(C)NC1(C(N)=O)CCN(Cc2ccccc2)CC1	1	.	-4	-1	-4	.	.
CN(C)C(CNC(=O)c1cccc(S(=O)(=O)Nc2ccccc2Cl)c1)c1ccco1 (stereo not given)	9	4	-16	-1	2	.	.
O=C(O)c1cccc(NS(=O)(=O)c2ccc(-c3ccc(S(=O)(=O)Nc4cccc(C(=O)O)c4)cc3)cc2)c1	43*	0	11	0	-2	17	1
N#Cc1ccc(CC(=O)c2ccccc2)[nH]c1=O	35*	.	15	-4	1	14	4
COC(=O)C1=C(C)N(Cc2ccc(C(F)(F)F)cc2)C(=NCc2ccc(OC)cc2)NC1c1ccccc1 (stereo not given)	9	.	.	2	8	.	.
CCS(=O)(=O)c1ccc(O)c(NC(=O)c2ccc(S(=O)(=O)N3CCCCCC3)cc2)c1	37*	.	-9	0	3	46*	11*
CCOC(=O)C1=C(O)/C(=C/c2ccc(-c3ccccc3C(=O)O)o2)SC1=Nc1ccc(OC)cc1	38*	.	2	-3	-3	80*	38*
O=c1oc2ccccc2c(Nc2cc3ccccc3cc2O)c1[N+](=O)[O-]	41*	5	-82	-3	2	56*	20*
CSc1ccc(-c2cnc(N3CCC(C(N)=O)CC3)s2)cc1	.	.	.	.	0	.	.
SMILES	rCAG RNA binder	NR2E3 ag-1	NR2E3 ag-2	PG9 binder	NR1D1 modulator	rCAG binder conf	DNA CAG counter	others
COc1ccc([C@H]2C(C(=O)O)=C[C@@H](CC3CCCC3)N2S(=O)(=O)c2ccc(C)cc2)cc1OC	56*	.	-32	-1	-9	52*	17*
CCOC(=O)C1=C(C)N=c2s/c(=C/c3ccc(OCC(=O)O)cc3)c(=O)n2C1c1cc(OC)c(OC)c(OC)c1 (stereo not given)	42*	-1	-8	-4	9	74*	37*
CCC1CCc2c(sc(NC(=O)C3CC=CCC3C(=O)O)c2C#N)C1 (stereo not given)	59*	-2	-9	-1	-2	39*	11*
CC(c1ccccc1)N1CC(C(=O)Nc2ccc(F)cc2)CC1=O (stereo not given)	3	3	-23	-1	1	.	.
CCN(c1ccccc1)S(=O)(=O)c1ccc(OC)c(NC(=O)C2=NN(c3ccccc3)C(=O)CC2)c1	17	.	-7	-1	6	.	.
O=C(CNC(=O)C(c1ccccc1)c1ccccc1)N/N=C/c1ccc(O)c([N+](=O)[O-])c1	44*	-4	-14	-1	13	22	4.7*
CCN1C(=O)[C@H]2[C@H]3CN=C(SCC(=O)c4ccccc4)N3[C@@](CC)(C(=O)OC)[C@H]2C1=O	3	.	-59	0	2	.	.
C=CCN1[C@@H](C)[C@H](c2ccccc2)Oc2cccc(NCC(C)C)c2S1(=O)=O	1	.	.	0	2	.	.
CC1(C)Cc2c(c(N3CCOCC3)nc3snc(NC(=O)c4ccccc4)c23)CO1	1	-2	-7	-1	2	.	.
CC(C)(CNC(=O)C1CCN(S(=O)(=O)c2cc([N+](=O)[O-])ccc2Cl)CC1)N1CCOCC1	4	.	-4	1	-4	.	.
CSCCC(NC(=O)c1ccccc1Br)C(=O)N1CCN(C/C=C/c2ccccc2)CC1 (stereo not given)	1	.	8	-2	2	.	.
Cc1ccc(CNC(=O)C2CC(c3ccc([N+](=O)[O-])cc3)=NO2)cc1 (stereo not given)	44*	0	-55	1	-4	3	0
COc1ccc(Cl)c(NC(=O)C/C(C)=N/NC(=O)CCc2ccccc2)c1	37*	3	-22	-1	2	3	0
CC(C)c1ccc(C2c3[nH]c4ccccc4c3C[C@H]3C(=O)N(c4ccccc4C(=O)N4CCC[C@H]4C(=O)O)C(=O)N23)cc1 (stereo not given in full)	46*	1	-16	0	-6	70*	27*	DNA CAG DR=i
CC12CCC(C(S(=O)(=O)Nc3ccccc3)C1=O)C2(C)C (stereo not given)	4	.	-17	1	-2	.	.
CCOC(=O)c1c(NS(=O)(=O)Cc2ccccc2)sc2c1CCCC2	45*	0	-7	1	10	64*	21*	DNA CAG DR=>30
